Legend:
Format in all cases: functional
Conditions in all cases: Homo sapiens
NCI-H23 = assay: Antitumor activity against NCI-H23 cells
CAKI-1 = assay: Antitumor activity against CAKI1 cells
RPMI-8226 = assay: Antitumor activity against RPMI-8226 cells
[1] = Antitumor activity against NCI-H322 cells
Hs-578T = assay: Antitumor activity against HS578T cells
OVCAR-3 = assay: Antitumor activity against OVCAR-3 cells
BT-549 = assay: Antitumor activity against BT549 cells
NCI/ADR-RES = assay: Antitumor activity against NCI/ADR-RES cells
UACC-62 = assay: Antitumor activity against UACC62 cells
Outline: (§1)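 Tested in the NCI 60-human-tumour-cell-line panel at five concentrations, in 10-fold dilutions from 10^-4 to 10^-8 M. Three parameters were taken from the dose-response data, each as log10 of the molar concentration: GI50 (50% net growth inhibition), TGI (total growth inhibition) and LC50 (50% net cell death).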

EKVX = assay: Antitumor activity against EKVX cells
HOP-92 = assay: Antitumor activity against HOP92 cells
NCI-H460 = assay: Antitumor activity against NCI-H460 cells
OVCAR-5 = assay: Antitumor activity against OVCAR5 cells
K562 = assay: Antitumor activity against K562 cells
SN12C = assay: Antitumor activity against SN12C cells; outline: as §1
SK-MEL-5 = assay: Antitumor activity against SK-MEL-5 cells; outline: as §1
SK-MEL-2 = assay: Antitumor activity against SK-MEL-2 cells
UO-31 = assay: Antitumor activity against UO31 cells; outline: as §1
RXF 393 = assay: Antitumor activity against RXF393 cells
SR = assay: Antitumor activity against SR cells; outline: as §1
MDA-MB-435 = assay: Antitumor activity against MDA-MB-435 cells
[2] = read-out: Log LC50 (the source's name) (converted)

SMILES: O=C(NNS(=O)(=O)c1ccc(Cl)cc1Cl)c1cccnc1Nc1ccc(Cl)cc1
- GI50 (NCI-H23): 17.4 µM
- LC50 (NCI-H23): > 100 µM
- TGI (NCI-H23; read-out: Log TGI (converted)): 42.7 µM
- GI50 (CAKI-1): 20 µM
- LC50 (CAKI-1): > 100 µM
- TGI (CAKI-1; read-out: Log TGI (converted)): 58.9 µM
- GI50 (RPMI-8226): 17.8 µM
- LC50 (RPMI-8226): > 100 µM
- TGI (RPMI-8226; read-out: Log TGI (converted)): 53.7 µM
- GI50 [1]: 14.8 µM
- CC50 [1, 2]: > 100 µM
- TGI ([1]; read-out: Log TGI (converted)): 40.7 µM
- GI50 (Hs-578T): 17.8 µM
- CC50 (Hs-578T; [2]): 97.7 µM
- TGI (Hs-578T; read-out: Log TGI (converted)): 41.7 µM
- GI50 (OVCAR-3): 20.4 µM
- CC50 (OVCAR-3; [2]): > 100 µM
- TGI (OVCAR-3; read-out: Log TGI (converted)): > 100 µM
- GI50 (BT-549): 16.6 µM
- LC50 (BT-549): 72.4 µM
- TGI (BT-549; read-out: Log TGI (converted)): 34.7 µM
- GI50 (NCI/ADR-RES): 23.4 µM
- LC50 (NCI/ADR-RES): > 100 µM
- TGI (NCI/ADR-RES; read-out: Log TGI (converted)): 75.9 µM
- GI50 (UACC-62): 21.9 µM
- LC50 (UACC-62): > 100 µM
- TGI (UACC-62; read-out: Log TGI (converted)): 75.9 µM
- GI50 (EKVX): 26.3 µM
- LC50 (EKVX): > 100 µM
- TGI (EKVX; read-out: Log TGI (converted)): > 100 µM
- GI50 (HOP-92): 14.8 µM
- CC50 (HOP-92; [2]): > 100 µM
- TGI (HOP-92; read-out: Log TGI (converted)): 40.7 µM
- GI50 (NCI-H460): 35.5 µM
- LC50 (NCI-H460): > 100 µM
- TGI (NCI-H460; read-out: Log TGI (converted)): 100 µM
- GI50 (OVCAR-5): 26.3 µM
- CC50 (OVCAR-5; [2]): > 100 µM
- TGI (OVCAR-5; read-out: Log TGI (converted)): 77.6 µM
- GI50 (K562): 12.9 µM
- LC50 (K562): 50.1 µM
- TGI (K562; read-out: Log TGI (converted)): 25.7 µM
- GI50 (SN12C): 31.6 µM
- LC50 (SN12C): > 100 µM
- TGI (SN12C; read-out: Log TGI (converted)): > 100 µM
- GI50 (SK-MEL-5): 14.1 µM
- LC50 (SK-MEL-5): 61.7 µM
- TGI (SK-MEL-5; read-out: Log TGI (converted)): 29.5 µM
- GI50 (SK-MEL-2): 18.6 µM
- LC50 (SK-MEL-2): 97.7 µM
- TGI (SK-MEL-2; read-out: Log TGI (converted)): 42.7 µM
- GI50 (UO-31): 37.2 µM
- LC50 (50% net cell death) (UO-31): > 100 µM
- TGI (UO-31; read-out: Log TGI (converted)): > 100 µM
- GI50 (RXF 393): 17 µM
- LC50 (RXF 393): > 100 µM
- TGI (RXF 393; read-out: Log TGI (converted)): 43.7 µM
- GI50 (SR): 14.8 µM
- LC50 (SR): 97.7 µM
- TGI (SR; read-out: Log TGI (converted)): 38 µM
- GI50 (MDA-MB-435): 27.5 µM
- LC50 (MDA-MB-435): > 100 µM
- TGI (MDA-MB-435; read-out: Log TGI (converted)): 81.3 µM
